Laboratory results taken from paper PMC11047177 (ESMO Open, 2024).
“Also recorded” adds a separate entry of the source.

Experiment: Phase I study NCT03854227: DLTs and adverse events
Type: in vivo, human
Summary of the method: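 Open-label, multicentre first-in-human trial in adults (ECOG 0–1) with advanced or metastatic tumours. Oral test compound, q.d. or b.i.d., on an empty stomach in continuous 28-day cycles. Part 1 started at 0.5 mg q.d., with escalation guided by a two-parameter Bayesian logistic regression model on cycle 1 DLTs. Part 2 ran at 6 mg q.d. AEs were graded by CTCAE 5.0 and summarised descriptively by dose level.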

SMILES: Cc1ncnc2c1ccn2[C@@H]1C[C@H](Oc2cc(C(F)F)c(F)c3c2CNCC3)[C@@H](O)[C@H]1O [PF-06939999]
- Grade ≥3 TRAE thrombocytopenia/platelet count decreased (overall (part 1 + part 2), N=54): 22%
- TRAE dysgeusia, any grade (part 1 + part 2, N=54): 22%
- TRAE fatigue, any grade (part 1 + part 2, N=54): 28%
- TRAE nausea, any grade (part 1 + part 2, N=54): 32%
- TRAE thrombocytopenia, any grade (part 1 + part 2, N=54): 41%
- DLT (part 1, 0.5 mg b.i.d., N=1): 0 n (%)
- Grade ≥3 TRAE Anemia (part 1, 0.5 mg b.i.d., N=1): 0 n (%)
- Grade ≥3 TRAE Fatigue (part 1, 0.5 mg b.i.d., N=1): 0 n (%)
- Grade ≥3 TRAE Lymphocyte count decreased (part 1, 0.5 mg b.i.d., N=1): 0 n (%)
- Grade ≥3 TRAE Muscular weakness (part 1, 0.5 mg b.i.d., N=1): 0 n (%)
- Grade ≥3 TRAE Neutropenia (part 1, 0.5 mg b.i.d., N=1): 0 n (%)
- Grade ≥3 TRAE Thrombocytopenia (part 1, 0.5 mg b.i.d., N=1): 0 n (%)
- DLT (part 1, 0.5 mg q.d., N=1): 0 n (%)
- Grade ≥3 TRAE Anemia (part 1, 0.5 mg q.d., N=1): 0 n (%)
- Grade ≥3 TRAE Fatigue (part 1, 0.5 mg q.d., N=1): 0 n (%)
- Grade ≥3 TRAE Lymphocyte count decreased (part 1, 0.5 mg q.d., N=1): 0 n (%)
- Grade ≥3 TRAE Muscular weakness (part 1, 0.5 mg q.d., N=1): 0 n (%)
- Grade ≥3 TRAE Neutropenia (part 1, 0.5 mg q.d., N=1): 0 n (%)
- Grade ≥3 TRAE Thrombocytopenia (part 1, 0.5 mg q.d., N=1): 0 n (%)
- DLT (part 1, 1 mg b.i.d., N=2): 0 n (%)
- Grade ≥3 TRAE Anemia (part 1, 1 mg b.i.d., N=2): 1 (50) n (%)
- Grade ≥3 TRAE Fatigue (part 1, 1 mg b.i.d., N=2): 0 n (%)
- Grade ≥3 TRAE Lymphocyte count decreased (part 1, 1 mg b.i.d., N=2): 0 n (%)
- Grade ≥3 TRAE Muscular weakness (part 1, 1 mg b.i.d., N=2): 0 n (%)
- Grade ≥3 TRAE Neutropenia (part 1, 1 mg b.i.d., N=2): 0 n (%)
- Grade ≥3 TRAE Thrombocytopenia (part 1, 1 mg b.i.d., N=2): 0 n (%)
- DLT (part 1, 2 mg b.i.d., N=2): 0 n (%)
- Grade ≥3 TRAE Anemia (part 1, 2 mg b.i.d., N=3): 0 n (%)
- Grade ≥3 TRAE Fatigue (part 1, 2 mg b.i.d., N=3): 0 n (%)
- Grade ≥3 TRAE Lymphocyte count decreased (part 1, 2 mg b.i.d., N=3): 0 n (%)
- Grade ≥3 TRAE Muscular weakness (part 1, 2 mg b.i.d., N=3): 0 n (%)
- Grade ≥3 TRAE Neutropenia (part 1, 2 mg b.i.d., N=3): 0 n (%)
- Grade ≥3 TRAE Thrombocytopenia (part 1, 2 mg b.i.d., N=3): 1 (33) n (%)
- DLT (part 1, 4 mg b.i.d., N=3): 0 n (%)
- Grade ≥3 TRAE Anemia (part 1, 4 mg b.i.d., N=3): 1 (33) n (%)
- Grade ≥3 TRAE Fatigue (part 1, 4 mg b.i.d., N=3): 1 (33) n (%)
- Grade ≥3 TRAE Lymphocyte count decreased (part 1, 4 mg b.i.d., N=3): 0 n (%)
- Grade ≥3 TRAE Muscular weakness (part 1, 4 mg b.i.d., N=3): 0 n (%)
- Grade ≥3 TRAE Neutropenia (part 1, 4 mg b.i.d., N=3): 0 n (%)
- Grade ≥3 TRAE Thrombocytopenia (part 1, 4 mg b.i.d., N=3): 1 (33) n (%)
- DLT (part 1, 4 mg q.d., N=4): 0 n (%)
- Grade ≥3 TRAE Anemia (part 1, 4 mg q.d., N=5): 2 (40) n (%)
- Grade ≥3 TRAE Fatigue (part 1, 4 mg q.d., N=5): 0 n (%)
- Grade ≥3 TRAE Lymphocyte count decreased (part 1, 4 mg q.d., N=5): 0 n (%)
- Grade ≥3 TRAE Muscular weakness (part 1, 4 mg q.d., N=5): 1 (20) n (%)
- Grade ≥3 TRAE Neutropenia (part 1, 4 mg q.d., N=5): 0 n (%)
- Grade ≥3 TRAE Thrombocytopenia (part 1, 4 mg q.d., N=5): 0 n (%)
- DLT thrombocytopenia, number of patients (part 1, 6 mg b.i.d.): 2 n
- DLT (part 1, 6 mg b.i.d., N=2): 2 (100) n (%)
- Grade ≥3 TRAE Anemia (part 1, 6 mg b.i.d., N=4): 1 (25) n (%)
- Grade ≥3 TRAE Fatigue (part 1, 6 mg b.i.d., N=4): 0 n (%)
- Grade ≥3 TRAE Lymphocyte count decreased (part 1, 6 mg b.i.d., N=4): 0 n (%)
- Grade ≥3 TRAE Muscular weakness (part 1, 6 mg b.i.d., N=4): 0 n (%)
- Grade ≥3 TRAE Neutropenia (part 1, 6 mg b.i.d., N=4): 0 n (%)
- Grade ≥3 TRAE Thrombocytopenia (part 1, 6 mg b.i.d., N=4): 2 (50) n (%)
- DLT (grade 3) neutropenia, number of patients (part 1, 6 mg q.d.): 1 n
- DLT (part 1, 6 mg q.d., N=6): 1 (17) n (%)
- Grade ≥3 TRAE Anemia (part 1, 6 mg q.d., N=6): 2 (33) n (%)
- Grade ≥3 TRAE Fatigue (part 1, 6 mg q.d., N=6): 1 (17) n (%)
- Grade ≥3 TRAE Lymphocyte count decreased (part 1, 6 mg q.d., N=6): 0 n (%)
- Grade ≥3 TRAE Muscular weakness (part 1, 6 mg q.d., N=6): 0 n (%)
- Grade ≥3 TRAE Neutropenia (part 1, 6 mg q.d., N=6): 1 (17) n (%)
- Grade ≥3 TRAE Thrombocytopenia (part 1, 6 mg q.d., N=6): 0 n (%)
- DLT (grade 3) anemia, number of patients (part 1, 8 mg q.d.): 1 n
- DLT (part 1, 8 mg q.d., N=3): 1 (33) n (%)
- Grade ≥3 TRAE Anemia (part 1, 8 mg q.d., N=3): 1 (33) n (%)
- Grade ≥3 TRAE Fatigue (part 1, 8 mg q.d., N=3): 0 n (%)
- Grade ≥3 TRAE Lymphocyte count decreased (part 1, 8 mg q.d., N=3): 1 (33) n (%)
- Grade ≥3 TRAE Muscular weakness (part 1, 8 mg q.d., N=3): 0 n (%)
- Grade ≥3 TRAE Neutropenia (part 1, 8 mg q.d., N=3): 0 n (%)
- Grade ≥3 TRAE Thrombocytopenia (part 1, 8 mg q.d., N=3): 2 (67) n (%)
- Patients reporting DLTs (part 1, 4 of 24 DLT-assessable patients): 17%
- DLT grade 3 thrombocytopenia, number of patients (part 1, 6-mg b.i.d. cohort): 1 n
- DLT grade 4 thrombocytopenia, number of patients (part 1, 6-mg b.i.d. cohort): 1 n
- DLT (part 1, Total, N=24): 4 (17) n (%)
- Grade ≥3 TRAE Fatigue (part 1, Total, N=28): 2 (7) n (%)
- Grade ≥3 TRAE Lymphocyte count decreased (part 1, Total, N=28): 1 (4) n (%)
- Grade ≥3 TRAE Muscular weakness (part 1, Total, N=28): 1 (4) n (%)
- Grade ≥3 TRAE Neutropenia (part 1, Total, N=28): 1 (4) n (%)
- Grade ≥3 TRAE Thrombocytopenia (part 1, Total, N=28): 6 (21) n (%)
- Maximum tolerated dose (MTD) (part 1 dose escalation, 0.5 mg q.d. to 6 mg b.i.d.): No MTD was determined; also recorded: MTD was not identified
- Dose reduction due to thrombocytopenia, patients (part 2, 6 mg q.d., 4 patients): 15%
- Dose reduction due to anemia, patients (part 2, 6 mg q.d., 5 patients): 19%
- Patients with ≥1 dose reduction due to AEs (part 2, 6 mg q.d., eight patients): 31%
